Active and inactive are the calls of the source. The calls are words filed in the database; no cut-off is given here.
Tests used:
Influenza A virus [1] = assay: Antiviral activity against Influenza A virus (A/Puerto Rico/8/1934(H1N1)) infected in MDCK cells assessed as inhibition of virus-induced cytopathic effect incubated for 48 hrs by crystal violet staining based assay; format: functional, organism-based
Outline: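 MDCK cells were infected at MOI 0.1, the inoculum was removed, and compounds were added in triplicate. After 48 h the cells were fixed in 4% formaldehyde (20 min, RT) and stained with 0.1% crystal violet (30 min). Dye was solubilized in methanol and read at 570 nm.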

[2] = Selectivity index, ratio of CC50 for cytotoxicity in dog MDCK cells assessed as reduction in cell viability incubated for 48 hrs by crystal violet staining based assay to […] in dog MDCK cells assessed as reduction in cell viability incubated for 48 hrs by crystal violet staining based assay
[3] = AUC (0 to t) in rat at 0.35 mg/kg /kg, iv administered as single dose; format: ADME, organism-based; settings: in vivo
Outline: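 Male Kunming mice (20-25 g) and male Sprague Dawley rats (180-220 g) were fasted 12 h before dosing. Oral dosing was by gavage as a suspension in 0.5% sodium carboxymethyl cellulose; iv dosing was via tail vein in PEG400. Serial plasma samples were taken to 24 h, protein-precipitated with acetonitrile plus N-CH3 internal standard, and quantified by LC-MS/MS (n=3). Bioavailability = AUCoral/AUCiv.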

[4] = Cumulative drug excretion in rat urine at 3.5 mg/kg, po administered as single dose measured after 72 hrs; format: ADME, organism-based; settings: read-out: Drug excretion
Outline: (§1)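 Single oral (gavage, 0.5% CMC-Na) or iv (tail vein, PEG400) dosing was given to male Kunming mice or Sprague Dawley rats held in metabolic cages. Urine and feces were collected at intervals to 72 h. Feces were dried, ground and homogenized in water (1:9 w/v). Samples were precipitated with acetonitrile containing internal standard and analysed by LC-MS/MS.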

[5] = Cumulative drug excretion in rat feces at 3.5 mg/kg, po administered as single dose measured after 72 hrs; format: ADME, organism-based; settings: faeces, read-out: Drug excretion; outline: as §1
[6] = Metabolic stability in rat liver microsomes at 2 uM after 60 mins; format: ADME, Microsome; settings: read-out: Stability
Outline: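 Mouse, rat or human liver microsomes (final 0.5 mg/mL protein) were preincubated with an NADPH-regenerating system in 50 mM Tris-HCl pH 7.4 at 37 °C for 5 min. Compound was added at 2 µM final and incubated at 37 °C; NADPH-free incubations served as controls. Reactions were quenched with acetonitrile plus internal standard at 60 min. Percent remaining was measured by LC-MS/MS (n=3).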

Influenza A virus [7] = assay: Antiviral activity against Influenza A virus (A/Puerto Rico/8/1934(H1N1)) infected in MDCK cells incubated for 3 days by crystal violet staining based plaque assay; format: functional, organism-based; settings: 72 h
Outline: (§2)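 Confluent MDCK monolayers were exposed to 10-fold serial virus dilutions for 1 h at 37 °C, then washed. The overlay was DMEM with 1.5% agarose, 0.02% DEAE-dextran and 1 µg/ml TPCK-trypsin. After 3 days at 37 °C in 5% CO2, cells were fixed with 0.05% glutaraldehyde, stained with 1% crystal violet in 20% ethanol, and plaques were counted.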

Influenza A virus [8] = assay: Antiviral activity against Influenza A virus Virginia/ATCC1/2009 infected in MDCK cells incubated for 3 days by crystal violet staining based plaque assay; format: functional, organism-based; settings: Virginia/ATCC1/2009, MDCK, 72 h; outline: as §2
[9] = Toxicity in Influenza A virus (A/Puerto Rico/8/1934(H1N1)) infected Kunming mouse assessed as induction of body weight loss at 20 to 40 ug/day dosed intranasally starting 4 hrs after viral challenge and continued for 7 days by plaque assay; format: organism-based; settings: in vivo, inhaled_or_intranasal
Influenza A virus [10] = assay: Antiviral activity against Influenza A virus (A/Puerto Rico/8/1934(H1N1)) infected in Kunming mouse assessed as improvement in body weight at 5 to 10 mg/kg/day, po starting 4 hrs after viral challenge and continued for 7 days and measured up to day 14 by plaque assay; format: functional, organism-based
Outline: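 Groups of 10 female Kunming mice were infected intranasally with PR8 (1000 PFU/mouse) on day 0 and dosed once daily for seven days. Weight and clinical signs were recorded daily. Mice losing more than 25% of pre-infection weight were scored dead and euthanized; survivors were killed on day 14.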

[11] = target: Neuraminidase (Influenza A virus (A/Puerto Rico/8/1934(H1N1))) (UniProt P03468); assay: Inhibition of neuraminidase in inactivated Influenza A virus (A/Puerto Rico/8/1934(H1N1)) supernatants at 12.5 to 200 ug/mL pre-incubated for 30 mins by fluorescence based assay relative to control
Sequence of Neuraminidase (Influenza A virus (A/Puerto Rico/8/1934(H1N1))) (P03468 whole entry): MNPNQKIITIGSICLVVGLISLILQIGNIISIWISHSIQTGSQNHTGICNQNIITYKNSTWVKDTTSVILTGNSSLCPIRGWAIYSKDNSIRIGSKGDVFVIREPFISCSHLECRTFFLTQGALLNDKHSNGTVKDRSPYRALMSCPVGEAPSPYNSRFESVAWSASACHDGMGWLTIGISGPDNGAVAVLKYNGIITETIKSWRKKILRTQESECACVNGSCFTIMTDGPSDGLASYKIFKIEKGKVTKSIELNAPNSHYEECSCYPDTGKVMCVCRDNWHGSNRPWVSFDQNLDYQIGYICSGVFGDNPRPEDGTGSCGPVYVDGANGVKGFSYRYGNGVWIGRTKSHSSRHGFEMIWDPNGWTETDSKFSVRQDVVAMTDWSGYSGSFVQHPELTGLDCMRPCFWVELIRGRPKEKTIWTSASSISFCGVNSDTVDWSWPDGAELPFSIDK
Outline: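 Inactivated PR8 virus supernatant was mixed with compound diluted in 33 mM MES ([…]) and 4 mM CaCl2 for 30 min at 37 °C. MUNANA (20 µM) was then added for 30 min at 37 °C. The reaction was stopped with 25% ethanol and 0.1 M glycine, pH 10.7. Fluorescence was read at ex 360 and em 440 nm.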

Influenza A virus [12] = assay: Antiviral activity against luciferase tagged Influenza A virus H5N1 pseudovirus infected in MDCK cells assessed as reduction in virus infection incubated for 48 hrs by luciferase reporter gene assay; format: functional, organism-based
Outline: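 MDCK cells infected with luciferase-expressing H5N1 HA/NA pseudotyped HIV-based virus were treated with compound under four different treatment regimens. Infection was quantified by firefly luciferase glow assay.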

[13] = target: Hemagglutinin (Influenza A virus (A/Puerto Rico/8/1934(H1N1))) (UniProt P03452); assay: Inhibition of conformational changes in Influenza A virus (A/Puerto Rico/8/1934(H1N1)) Hemagglutinin assessed as increase in retention amount of HA1 subunit on HA proteins at 25 to 50 ug/ml added before acidification incubated for 1 hr by conformational change inhibition assay
Sequence of Hemagglutinin (Influenza A virus (A/Puerto Rico/8/1934(H1N1))) (P03452 whole entry, the tested form may be a part): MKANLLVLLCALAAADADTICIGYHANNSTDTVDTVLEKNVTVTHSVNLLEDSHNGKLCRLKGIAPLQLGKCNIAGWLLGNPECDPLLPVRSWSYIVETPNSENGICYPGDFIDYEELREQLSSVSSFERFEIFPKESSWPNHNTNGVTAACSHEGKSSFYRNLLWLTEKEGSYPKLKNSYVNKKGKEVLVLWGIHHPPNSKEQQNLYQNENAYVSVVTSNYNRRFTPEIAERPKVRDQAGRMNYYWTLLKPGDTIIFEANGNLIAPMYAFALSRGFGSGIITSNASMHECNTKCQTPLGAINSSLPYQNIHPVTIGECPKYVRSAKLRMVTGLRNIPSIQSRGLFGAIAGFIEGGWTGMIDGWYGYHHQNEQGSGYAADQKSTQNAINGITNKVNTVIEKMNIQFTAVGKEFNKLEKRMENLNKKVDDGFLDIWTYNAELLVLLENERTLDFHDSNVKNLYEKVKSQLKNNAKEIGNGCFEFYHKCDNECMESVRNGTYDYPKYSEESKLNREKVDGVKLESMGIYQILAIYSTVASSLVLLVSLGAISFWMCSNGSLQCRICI
Outline: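 C-terminal biotinylated H1/PR8 HA (0.2 µg/ml) was captured on streptavidin plates for 1 h at RT. Compound (50, 25, 12.5 µg/ml) was added for 1 h, then 1 M acetate pH 5.25 for 20 min. 2.5 mM DTT was applied for 60 min to remove HA1 from postfusion HA. Retained HA1 was detected with anti-HA1 head antibody and HRP secondary, read as A450 with TMB.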

[14] = target: Hemagglutinin (Influenza A virus (A/Puerto Rico/8/1934(H1N1))) (UniProt P03452); assay: Inhibition of trypsin-mediated cleavage of Influenza A virus (A/Puerto Rico/8/1934(H1N1)) Hemagglutinin (HA0) at 50 ug/ml incubated for 30 mins by Coomassie blue fast staining and SDS-PAGE gel based trypsin susceptibility assay
Outline: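 About 5 µg PR8 HA protein was preincubated with about 50 µg/ml compound for 30 min at RT; controls received 2% DMSO. Samples were acidified with 1 M sodium acetate pH 5.0 (one kept at pH 7.0) for 20 min at 37 °C, then neutralized with 200 mM Tris pH 8.5. TPCK-trypsin was added at 1:50 by mass for 30 min at 37 °C. Samples were run on non-reducing 12% SDS-PAGE with Coomassie staining.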

[15] = target: Hemagglutinin (Influenza A virus (A/Puerto Rico/8/1934(H1N1))) (UniProt P03452); assay: Inhibition of Hemagglutinin in Influenza A virus (A/Puerto Rico/8/1934(H1N1))/H1N1 pseudovirus infected in 293FT cells assessed as reduction in virus infection at 50 ug/ml pre-treated with virus before infection and measured after 48 hrs by inverted fluorescence microscopy; format: cell-based
Outline: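 PR8 pseudoviruses (IAV-GFP) carrying wild-type HA or a mutant HA (T30N/E233D/T359A or T359A) were made in 293FT cells by co-transfecting HA, NA, HIV backbone and GFP reporter plasmids, and supernatants were harvested at 48 h. Pseudovirus was pretreated with compound at 50 µg/ml for 1 h at 37 °C before infection. Infected GFP-positive cells were viewed by fluorescence microscopy 48 h p.i.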

## CC(=O)c1cc(C)c(O)c(Cc2[nH]c3ccccc3c2Cc2c(O)c(C)cc(C(C)=O)c2O)c1O
Influenza A virus [1]
  IC50: 26.4 µM
[2]
  Ratio CC50/IC50: 55.8
[3]
  AUC(0-t): 10100 ng·h/mL
[4]
  dose excreted at 72 h: 0.004%
[5]
  dose excreted at 72 h: 96.4%
[6]
  remaining at 1 h, 2 µM: 36.6%
Influenza A virus [7]
  IC50: < 13 µg/mL
Influenza A virus [8]
  IC50: < 13 µg/mL
[9]
  Activity: Non-Toxic
Influenza A virus [10]
  Activity: Active
[11]
  inhibition: < 15%
Influenza A virus [12]
  Activity: Dose-dependent effect
[13]
  inhibition: Active
[14]
  inhibition: inactive
[15]
  inhibition: Active
